Laboratory results as given in PMC9436332 (Proceedings of the National Academy of Sciences of the …, 2022).
“Also recorded” adds a separate entry of the source.

How the values were obtained:
[1] = system: quantified cysteines in the human proteome (22Rv1 cells); test: Cysteine-directed MS-ABPP; assay type: binding; conditions: 20 µM, 3 h, in situ; 22Rv1 and Ramos
Summary of the method: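 22Rv1 cells were plated at 15 million cells per 15-cm dish and treated the next day. Ramos cells were adjusted to 3 × 10⁶ cells/mL and rested 30 min before treatment. Cells got 20 μM test compound in situ for 3 h, then were washed in cold DPBS and frozen. Cells were probe-sonicated in cold PBS, and 2 mg/mL lysate was labelled with IA-DTB (10 mM DMSO stock) for 1 h at room temperature in the dark. Cysteines were quantified by LC-MS/MS/MS against DMSO.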

[2] = system: mouse DRG neurons; test: Vacor-induced neurite degeneration in mouse DRG neurons; assay type: cell-based; conditions: for Degeneration Index (%): +50 μM Vacor alone
[3] = system: rat DRG neurons; assay type: cell-based; conditions: 48 h
[4] = system: SARM1-C311A; test: Gel-ABPP, in situ, SARM1-C311A mutant expressed in HEK293T cells; assay type: binding, human; conditions: 20 µM, 1 h
Summary of the method: (§1)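 N-terminally FLAG-tagged human SARM1 (WT or C311A) was transiently expressed in HEK293T cells and treated 48 h post-transfection. Cells got either alkyne probe alone (20 μM, 1 h, in situ) or 3 h compound pretreatment followed by probe. Lysates (ice-cold DPBS with protease inhibitors, 1.0 mg/mL) underwent 1 h CuAAC with rhodamine-azide/TCEP/TBTA/CuSO₄. Analysis was SDS-PAGE in-gel fluorescence with background-subtracted band intensities; IC₅₀ by four-parameter fit; three independent experiments.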

[5] = system: WT-SARM1; test: Gel-ABPP, in situ, WT-SARM1 recombinantly expressed in HEK293T cells; assay type: binding, human; conditions: 1 h
Summary of the method: as §1

[6] = system: WT-SARM1; test: Gel-ABPP, in vitro treatment, WT-SARM1 recombinantly expressed in HEK293T cells; assay type: binding, human; conditions: 1 h; for effect of metabolite on MY-13B engagement of SARM1: 0.125-1 mM, MY-13B 20 µM
[7] = system: mouse SARM1; test: Gel-ABPP, in situ, mouse SARM1 recombinantly expressed in HEK293T cells; assay type: binding; conditions: 20 µM, 1 h, compared with human SARM1
[8] = system: SARM1; conditions: cited from earlier work
[9] = target: T1, endogenous SARM1 (Homo sapiens, UniProt Q6SZW1); assay type: cell-based; conditions: SH-SY5Y cells, vacor 50 µM, 0-8 h
T1 sequence (Q6SZW1 28-724): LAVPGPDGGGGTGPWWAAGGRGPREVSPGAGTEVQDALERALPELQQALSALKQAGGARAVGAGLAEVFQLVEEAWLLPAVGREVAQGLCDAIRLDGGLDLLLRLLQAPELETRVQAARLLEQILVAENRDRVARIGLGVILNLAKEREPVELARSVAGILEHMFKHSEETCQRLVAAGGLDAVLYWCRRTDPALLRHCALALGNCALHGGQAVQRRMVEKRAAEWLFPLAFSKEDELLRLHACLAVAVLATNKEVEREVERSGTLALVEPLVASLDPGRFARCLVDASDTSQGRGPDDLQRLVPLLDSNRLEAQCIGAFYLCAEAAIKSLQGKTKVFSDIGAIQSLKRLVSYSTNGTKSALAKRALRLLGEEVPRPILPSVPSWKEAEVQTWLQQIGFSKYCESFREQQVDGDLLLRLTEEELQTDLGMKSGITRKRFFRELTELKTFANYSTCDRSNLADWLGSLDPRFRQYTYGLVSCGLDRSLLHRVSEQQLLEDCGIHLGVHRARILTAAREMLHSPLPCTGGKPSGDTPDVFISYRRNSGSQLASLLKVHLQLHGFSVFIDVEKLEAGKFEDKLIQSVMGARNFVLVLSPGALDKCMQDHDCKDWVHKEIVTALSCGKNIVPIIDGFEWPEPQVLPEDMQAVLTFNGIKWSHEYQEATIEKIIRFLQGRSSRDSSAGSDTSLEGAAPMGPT
Summary of the method: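 SH-SY5Y cells were pretreated in situ with compound for 3 h (0.1% DMSO), then given 50 μM vacor for 4 h. Pellets were resuspended in DPBS and quenched with cold methanol:acetonitrile (1:1) containing 100 pmol 8-Br-cADPR internal standard. Extraction used three freeze/sonication cycles, −20 °C for 1 h, centrifugation, drying and resuspension. cADPR was measured by LC-MS/MS, normalized to total protein; mean ± SEM of three independent experiments.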

## C=CC(=O)N1[C@@H](c2ccc3c(c2)OCO3)c2[nH]c3ccccc3c2C[C@H]1C(=O)NC [MY-9A]
[1]
  off-target cysteines also engaged by the SARM1-inactive enantiomers: DCTN4_C258, KEAP1_C151, PTGES2_C110, and UBR1_C1603
[2]; 1–20 µM, vacor 50 µM, over 48 h
  blockade of vacor-induced neurite degeneration: ineffective
[3]; 40 nM vincristine
  prevention of vincristine-induced neurite degeneration: weak activity

## C#CCNC(=O)[C@@H]1Cc2c([nH]c3ccccc23)[C@H](c2ccc3c(c2)OCO3)N1C(=O)C=C [MY-13A]
[4]
  reactivity of alkyne probe with SARM1-C311A (gel-ABPP): very low reactivity

## C#CCNC(=O)[C@H]1Cc2c([nH]c3ccccc23)[C@@H](c2ccc3c(c2)OCO3)N1C(=O)C=C [MY-13B]
[5]; 20 µM
  reactivity of alkyne probe with WT-SARM1 (gel-ABPP): reacted strongly
[4]
  reactivity of alkyne probe with SARM1-C311A (gel-ABPP): very low reactivity
[6]; 20 µM
  reactivity of alkyne probe with SARM1 in vitro: stereoselective reactivity; also recorded: maintained stereoselective engagement
[7]
  labeling of recombinant mouse SARM1 by alkyne probe: lower extent of labeling

## NC(=O)c1ccc[n+]([C@@H]2O[C@H](COP(=O)([O-])OP(=O)(O)OC[C@H]3O[C@@H](n4cnc5c(N)ncnc54)[C@H](O)[C@@H]3O)[C@@H](O)[C@H]2O)c1 [NAD^+, nicotinamide adenine dinucleotide, reference compound]
[6]
  effect of metabolite on MY-13B engagement of SARM1: neither metabolite affected MY-13B engagement

## NC(=O)c1ccc[n+]([C@@H]2O[C@H](COP(=O)([O-])O)[C@@H](O)[C@H]2O)c1 [NMN, nicotinamide mononucleotide, reference compound]
[6]
  effect of metabolite on MY-13B engagement of SARM1: neither metabolite affected MY-13B engagement

## COC(=O)c1c(C)nc(C)c(C(=O)OCC(C)C)c1-c1ccccc1N=O [dHNN, dehydronitrosonisoldipine, reference compound]
[5]; 5–50 µM, 3 h pretreatment, MY-13B 20 µM
  engagement of SARM1_C311 (effect on MY-13B reactivity): did not observe substantial alterations in MY-13B reactivity
[8]
  effect of C311 mutagenesis on inhibitory activity: only modestly impaired (∼twofold)

## O=C(NCc1cccnc1)Nc1ccc([N+](=O)[O-])cc1 [vacor]
[9]
  induction of cADPR production: robust, time-dependent production of cADPR
[2]; 8 h
  Degeneration Index (%): ~60%
[2]; 24 h
  Degeneration Index (%): full degeneration

## CC[C@]1(O)C[C@H]2CN(CCc3c([nH]c4ccccc34)[C@@](C(=O)OC)(c3cc4c(cc3OC)N(C=O)[C@H]3[C@@](O)(C(=O)OC)[C@H](OC(C)=O)[C@]5(CC)C=CCN6CC[C@]43[C@@H]65)C2)C1 [vincristine, reference compound]
[3]; vincristine 40 nM
  induction of neurite degeneration: robust neurite degeneration
